Test [1] has as its system Mus musculus. Description: In vivo average survival rate of mouse infected by T.b. rhodesiense was determined for a period of 60 days at dose of 50 mg/kg by p.o. administration. Conditions: route oral. The test is classed as functional. The method, boiled down: (§1)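 Mice infected with T. b. rhodesiense STIB900. Diamidines were given intraperitoneally and prodrugs orally, with an untreated infected control group. Parasitemia was monitored daily to day 14, then twice weekly to day 60. For relapsing mice, the day of death was recorded and survival time was averaged in days.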

Test [2] deals with Trypanosoma brucei rhodesiense. Description: In vitro inhibitory activity against T. b. rhodesiense. The test is classed as functional, organism-based.
Test [3] deals with Mus musculus. Description: No. of mice that survived T.b. rhodesiense infection and are parasite free for 60 days was determined at dose of 50 mg/kg by p.o. administration; 4 animals tested. The test is classed as functional. The following applies: route oral. The method, boiled down: (§2)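 Mice infected with T. b. rhodesiense STIB900. Diamidines were given intraperitoneally and prodrugs orally. An untreated infected group served as control. Parasitemia was checked daily up to day 14 post-infection, then twice weekly up to day 60. A cure was counted as a mouse that survived and stayed parasite-free for 60 days.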

Test [4] relates to Mus musculus. Kind of test: In vivo average survival rate of mouse infected by T.b. rhodesiense was determined for a period of 60 days at dose of 5 mg/kg by p.o. administration. The following applies: route oral. The test is classed as functional. The method, boiled down:
as §1

Test [5] relates to Mus musculus. Kind of test: In vivo antitrypanosomal activity against T.b. rhodesiense mouse and no. of that survive and are parasite free for 60 days was determined at dose of 5 mg/kg by p.o. administration; 4 animals tested. The test is classed as functional. Conditions: route oral. The method, boiled down: as §2
For test [6], the system named is Plasmodium falciparum. Kind of test: In vitro inhibitory activity against Plasmodium falciparum. The test is classed as functional, organism-based.
The subject of test [7] is Mus musculus. Kind of test: No. of mice that survived T.b. rhodesiense infection and are parasite free for 60 days was determined at dose of 50 mg/kg by p.o. administration; 5 animals tested. Conditions: route oral. The test is classed as functional. The method, boiled down: as §2
The subject of test [8] is Nucleic Acid.
Test [9] has as its system Mus musculus. Description: No. of mice that survived T.b. rhodesiense infection and are parasite free for 60 days was determined at dose of 100 mg/kg by p.o. administration; 4 animals tested. The test is classed as functional. Conditions: route oral. The method, boiled down:
as §2

In test [10] the test system is Mus musculus. Kind of test: In vivo average survival rate of mouse infected by T.b. rhodesiense was determined for a period of 60 days at dose of 100 mg/kg by p.o. administration. The test is classed as functional. The following applies: route oral. The method, boiled down:
as §1

In test [11] the test system is Mus musculus. Description: No. of mice that survived T.b. rhodesiense infection and are parasite free for 60 days was determined at dose of 20 mg/kg by i.p. administration; 4 animals tested. The test is classed as functional. Conditions: route intraperitoneal. The method, boiled down: as §2
Test [12] deals with Nucleic Acid. The following applies: Bos taurus.
Test [13] has as its system Mus musculus. Description: In vivo average survival rate of mouse infected by T.b. rhodesiense was determined for a period of 60 days at dose of 20 mg/kg by i.p. administration. The test is classed as functional. Conditions: route intraperitoneal. The method, boiled down: as §1
In test [14] the test system is Mus musculus. Description: No. of mice that survived T.b. rhodesiense infection and are parasite free for 60 days was determined at dose of 75 mg/kg by p.o. administration; 4 animals tested. The following applies: route oral. The test is classed as functional. The method, boiled down: as §2
The subject of test [15] is Mus musculus. Kind of test: In vivo average survival rate of mouse infected by T.b. rhodesiense was determined for a period of 60 days at dose of 75 mg/kg by p.o. administration. The test is classed as functional. The following applies: route oral. The method, boiled down: as §1
For test [16], the system named is Mus musculus. Description: No. of mice that survived T.b. rhodesiense infection and are parasite free for 60 days was determined at dose of 5 mg/kg by p.o. administration; 4 animals tested. The test is classed as functional. Conditions: route oral. The method, boiled down:
as §2

In test [17] the test system is Nucleic Acid. This is another data set of the same source.
For test [18], the system named is Mus musculus. Kind of test: No. of mice that survived T.b. rhodesiense infection and are parasite free for 60 days was determined at dose 5 mg/kg of by p.o. administration; 4 animals tested. The test is classed as functional. Conditions: route oral. The method, boiled down: as §2

Bounds are passed on as bounds.

For the compound `CO/N=C(\N)c1ccc(-c2ccc(-c3ccc(/C(N)=N/OC)cn3)o2)nc1`, the results for the Survival in test [1] and in test [4] were 60 days and 40 days, respectively. Further, the IC50 in [2] stood at 11.1 µM; in test [6] it was 1.77 µM. The Cures came to 4 in [3] and 1 in [5].

Consider `CONC(=N)c1ccc(-c2ccc(-c3ccc(C(=N)NOC)cc3)o2)cc1` [PAFURAMIDINE], for which the Survival in [1] was 60 days. For the same compound, the Cures in test [7] came out at 2.

For the compound `N=C(NO)c1cccc(-c2ccc(-c3ccc(/C(N)=N\O)cn3)o2)c1`, the results for the IC50 in test [2] and in test [6] were 13.3 µM and 41.5 µM, respectively.

Turning to `CONC(=N)c1ccc(-c2ccc(-c3ccc(C(=N)NOC)nc3)o2)cn1`, the ΔTm in [8] is -0.5. The concentration for half-maximal inhibition (IC50) in test [2] came out at 1.91 µM; in test [6], 1.31 µM. For the same compound, in test [9], the Cures was 0. This compound had a Survival in test [10] of 21.75 days.

With `N=C(NO)c1ccc(-c2ccc(-c3ccc(/C(N)=N/O)nc3)o2)cn1`, the Survival in test [1] was determined as 30 days. Moreover, the figures for the concentration for half-maximal inhibition (IC50) in test [2] and in test [6] were greater than 21 µM and greater than 10.5 µM, respectively. Also, the Cures in [3] was found to be 1.

Take `N=C(NO)c1ccc(-c2ccc(-c3ccc(/C(N)=N/O)cn3)o2)cc1`: the concentration for half-maximal inhibition (IC50) in [2] is 120 µM; in test [6], 4.3 µM. The same compound had a Cures in test [9] of 0. The compound also registered a Survival in [10] of 54 days.

On to `N=C(N)c1ccc(-c2ccc(-c3ccc(C(=N)N)cc3)o2)cc1` [FURAMIDINE], for which the Cures in [11] is given as 0. In [12], the ΔTm amounted to 8.9. The same compound yielded a Survival in [13] of 52.5 days.

Consider `CONC(=N)c1ccc(-c2ccc(-c3ccc(C(=N)NOC)nc3)o2)cc1`, for which the Cures in test [14] came out at 4; in [16], 1. Moreover, the values for the IC50 in [2] and in test [6] were 6.5 µM and 8.5 µM, respectively. Further, the Survival in [4] is 34.25 days; in [15] it was 60 days.

As for `N=C(N)c1ccc(OCCCCCOc2ccc(C(=N)N)cc2)cc1` [PENTAMIDINE], in test [11], the Cures worked out at 0. The ΔTm in test [12] is 2. Also, in test [13], the Survival came to 40.8 days.

As to `N=C(N)c1ccc(Cc2ccc(-c3ccc(C(=N)N)nc3)o2)cc1`, the ΔTm was 3.6 in [8] and 1.3 in test [12]. Moreover, the IC50 in test [2] came to 0.147 µM; in test [6] it was 0.148 µM.

Take `N=C(N)c1ccc(-c2ccc(-c3ccc(C(=N)N)nc3)o2)cn1`: the half-inhibitory concentration (IC50) was 0.007 µM in [2] and 0.0039 µM in test [6]. The compound also gave a Cures in [11] of 3. Further, the results for the ΔTm in test [12] and in test [17] were 8.2 and 18.5, respectively. The compound further registered a Survival in [13] of 59 days.

Regarding `N=C(N)c1ccc(-c2ccc(-c3cccc(C(=N)N)c3)o2)nc1`, the results for the ΔTm in [8] and in [12] were 7.3 and 3.3, respectively. The IC50 in test [2] was 0.0407 µM; in [6], 0.0088 µM. Further, in test [11], the Cures is on record as 0. The compound further registered a Survival in test [13] of 26.25 days.

With `N=C(N)c1ccc(-c2ccc(-c3ccc(C(=N)N)cn3)o2)nc1`, the ΔTm is 15.5 in test [8] and 5.4 in test [12]. For the same compound, the values for the IC50 in test [2] and in [6] were 0.021 µM and 0.083 µM, respectively. The compound further came in with a Cures in [11] of 4. This compound came in with a Survival in [13] of 60 days.

In [9], `N=C(NO)c1ccc(-c2ccc(-c3ccc(/C(N)=N\O)cc3)o2)cc1` had a Cures of 0. The Survival in test [10] stood at 50 days.

`CONC(=N)c1ccc(-c2ccc(-c3ccc(C(=N)NOC)cn3)s2)cc1`: in [8], the ΔTm was 0. Further, the figures for the IC50 in test [2] and in [6] were 9.4 µM and 4.9 µM, respectively.

On to `CCONC(=N)c1ccc(-c2ccc(-c3ccc(C(=N)NOCC)cn3)o2)cc1`, for which the results for the IC50 in test [2] and in [6] were 8.4 µM and 7.3 µM, respectively. The same compound yielded a Cures in test [9] of 4. The same compound returned a Survival in test [10] of 60 days.

As for `N=C(N)c1ccc(-c2ccc(-c3ccc(C(=N)N)nc3)o2)cc1`, the ΔTm stood at 22.6 in test [8] and 3.1 in test [12]. For the same compound, the results for the concentration for half-maximal inhibition (IC50) in test [2] and in test [6] were 0.0031 µM and 0.0183 µM, respectively. The compound also gave a Cures in test [11] of 2. The same compound gave a Survival in test [13] of 56.5 days.

On to `CO/N=C(\N)c1ccc(-c2ccc(-c3ccc(/C(N)=N/OC)cn3)o2)cc1`, for which the ΔTm in test [8] stood at 0.9. Also, the results for the IC50 in test [2] and in test [6] were 37.1 µM and 4.9 µM, respectively. This compound also gave a Survival in test [4] of 60 days. The same compound yielded a Cures in [18] of 4.

Consider `N=C(N)c1ccc(-c2ccc(-c3ccc(C(=N)N)cn3)o2)cc1`, for which the concentration for half-maximal inhibition (IC50) in test [2] came out at 0.007 µM. In test [11], this compound yielded a Cures of 4. In [12], the ΔTm was found to be 6.6. In test [13], this compound displayed a Survival of 60 days.

`N/C(=N\O)c1ccc(-c2ccc(-c3ccc(/C(N)=N\O)cn3)o2)nc1` yielded a Cures in test [14] of 0. The ΔTm in test [8] came to 0.9. Further, the values for the half-inhibitory concentration (IC50) in test [2] and in test [6] were 55.8 µM and greater than 10.2 µM, respectively. The compound also returned a Survival in test [15] of 18 days.

As to `N=C(NO)c1ccc(-c2ccc(-c3ccc(/C(N)=N\O)cc3)s2)nc1`, in test [6], the 50% inhibitory concentration (IC50) is greater than 10.4 µM.

With `N=C(NO)c1ccc(-c2ccc(-c3ccc(/C(N)=N/O)nc3)o2)cc1`, in test [14], the Cures is listed as 3. Further, in test [15], the Survival was found to be 52.75 days. The same compound had a 50% inhibitory concentration (IC50) in test [6] greater than 11.7 µM.

The values are drawn from ChEMBL document CHEMBL1145745 (J Med Chem, 2003).
